Reference: ChEMBL document CHEMBL2331509, “Design, synthesis, characterization and anti-inflammatory evaluation of novel pyrazole amalgamated flavones” (2013)

Experiments:
Rattus norvegicus [1] = assay: Antiinflammatory activity in Wistar rat assessed as inhibition of carrageenan-induced paw volume at 100 mg/kg, po measured after 3 hrs of carrageenan challenge (reference value: 1.17 +/- 0.1 ml); assay type: functional
Rattus norvegicus [2] = assay: Antiinflammatory activity in Wistar rat assessed as inhibition of carrageenan-induced paw volume at 100 mg/kg, po measured after 6 hrs of carrageenan challenge (reference value: 1.69 +/- 0.08 ml); assay type: functional
Rattus norvegicus [3] = assay: Antiinflammatory activity in Wistar rat assessed as inhibition of carrageenan-induced paw volume at 100 mg/kg, po measured after 1 hr of carrageenan challenge (reference value: 0.94 +/- 0.05 ml); assay type: functional
[4] = target: T1, Prostaglandin G/H synthase 1 (Ovis aries) (UniProt P05979); assay: Inhibition of ovine COX1 assessed as appearance of oxidized N,N,N,N'- tetramethyl-p-phenylenediamine at 100 uM
T1 sequence (whole entry): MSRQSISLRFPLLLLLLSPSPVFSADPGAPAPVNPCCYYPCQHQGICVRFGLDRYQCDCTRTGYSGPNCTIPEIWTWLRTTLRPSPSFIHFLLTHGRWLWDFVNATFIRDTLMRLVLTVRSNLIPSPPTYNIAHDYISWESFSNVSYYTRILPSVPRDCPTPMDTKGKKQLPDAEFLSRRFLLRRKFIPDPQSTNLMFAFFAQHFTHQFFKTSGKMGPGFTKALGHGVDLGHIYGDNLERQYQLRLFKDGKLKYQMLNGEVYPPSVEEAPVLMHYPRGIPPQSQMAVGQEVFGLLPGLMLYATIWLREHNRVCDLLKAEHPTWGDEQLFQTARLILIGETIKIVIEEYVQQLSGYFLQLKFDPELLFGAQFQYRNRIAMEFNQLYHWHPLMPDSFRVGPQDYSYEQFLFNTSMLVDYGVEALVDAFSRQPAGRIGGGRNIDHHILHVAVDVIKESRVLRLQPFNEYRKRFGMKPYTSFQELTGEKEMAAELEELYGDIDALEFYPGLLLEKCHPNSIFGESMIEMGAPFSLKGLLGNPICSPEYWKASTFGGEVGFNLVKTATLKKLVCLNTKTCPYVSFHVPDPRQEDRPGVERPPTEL
In short: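 Colorimetric ovine COX screening kit. The reaction held assay buffer, heme, COX-1 enzyme and test sample at 100 µM. The COX peroxidase activity was followed by the appearance of oxidized TMPD at 590 nm. Inhibition was calculated as (1 − T/C)×100, where C is the absorbance of the uninhibited well.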

Mus musculus = assay: Antiinflammatory activity in mouse assessed as inhibition of acetic acid-induced vascular permeability by measuring Evan's blue dye leakage at 100 mg/kg, po administered 1 hr before acetic acid challenge measured after 30 mins; assay type: functional
In short: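 Mice, n=6 per group, were dosed orally at 100 mg/kg; the vehicle was 2% gum acacia at 10 mL/kg. After 1 h they received 0.25 mL of 0.6% v/v acetic acid i.p., then immediately 10% w/v Evans blue at 10 mL/kg i.v. by tail vein. After 30 min they were killed with ether. The viscera were irrigated with 5 mL saline; the perfusate was filtered, made up to 10 mL, and dye read at 620 nm.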

Row | Structure (SMILES) | Activity (Rattus norvegicus [1]) [mL] | Activity (Rattus norvegicus [2]) [mL] | Activity (Rattus norvegicus [3]) [mL] | inhibition [4] [%] | inhibition in vivo at 100 mg/kg (Mus musculus) [%]
1 | COc1cc(OC)c2c(=O)cc(-c3c(Cl)cccc3Cl)oc2c1-c1ccnn1C | 1.46 | 1.01 | 0.79 | 48.9 | 57.8
2 | COc1cc(OC)c2c(=O)cc(-c3ccc(F)c(F)c3)oc2c1-c1ccnn1C | 0.99 | 1.2 | 0.79 | 52.8 | 
3 | COc1cc(OC)c2c(=O)cc(-c3ccc(Br)cc3)oc2c1-c1ccnn1C | 0.99 | 1.11 | 0.81 | 54.1 | 35.1
4 | COc1ccc(-c2cc(=O)c3c(OC)cc(OC)c(-c4ccnn4C)c3o2)cc1OC | 0.96 | 0.99 | 0.79 | 48.4 | 68.2
5 | COc1cc(OC)c2c(=O)cc(-c3ccccc3)oc2c1-c1ccnn1C | 0.91 | 1.22 | 0.77 | 54.1 | 
6 | COc1cc(OC)c2c(=O)cc(-c3cccs3)oc2c1-c1ccnn1C | 1.18 | 1.55 | 0.91 | 60 | 
7 | COc1cc(OC)c2c(=O)cc(-c3ccc4c(c3)OCO4)oc2c1-c1ccnn1C | 0.92 | 1.07 | 0.86 | 51.6 | 25.3
8 | COc1ccc2c(c1)c(CC(=O)O)c(C)n2C(=O)c1ccc(Cl)cc1 [INDOMETHACIN] | 0.95 | 0.78 | 0.86 |  | 70.4
9 | COc1cc(OC)c2c(=O)cc(-c3ccc(Cl)cc3Cl)oc2c1-c1ccnn1C | 1.11 | 1.32 | 0.89 | 46.1 | 
10 | COc1cc(OC)c2c(=O)cc(-c3cccc([N+](=O)[O-])c3)oc2c1-c1ccnn1C | 1 | 1.02 | 1.04 | 47.4 | 33.3
11 | COc1cc(OC)c2c(=O)cc(-c3ccco3)oc2c1-c1ccnn1C | 0.94 | 0.88 | 0.87 | 20.4 | 60.5
12 | COc1cc(OC)c2c(=O)cc(-c3ccc(F)cc3F)oc2c1-c1ccnn1C | 1.01 | 1.44 | 0.78 | 51.6 | 
13 | COc1cc(OC)c2c(=O)cc(-c3c(F)cccc3F)oc2c1-c1ccnn1C | 1.24 | 1.44 | 0.88 | 52.2 | 
14 | COc1cc(OC)c2c(=O)cc(-c3ccc(F)cc3)oc2c1-c1ccnn1C | 1.05 | 1.17 | 0.76 | 54.1 | 51.9
15 | COc1cc(OC)c(-c2cc(=O)c3c(OC)cc(OC)c(-c4ccnn4C)c3o2)c(OC)c1 | 0.95 | 0.97 | 0.83 | 45.7 | 72.3
